Where two headings read alike, the source gives them in different places.
Experiments:
DLD1 cells [1] = test: Cell growth inhibition; type: cell-based, human; conditions: through apoptosis; more effective toward DLD1 cells
DLD1 cells [2] = test: Western blot of signaling proteins; type: cell-based, human; conditions: 48 hours, different concentrations
KDR/VEGFR2 = KDR/VEGFR2 (Homo sapiens, UniProt P35968); test: Recombinant kinase 33P-ATP activity assay; type: biochemical
DLD1 cells [3] = test: Caspase 3/7 activity assay; type: cell-based, human; conditions: 24 hours treatment, 0.2, 1 and 5μM
Procedure, shortened: (§1)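 Cells grown in DMEM with 10% FBS and penicillin/streptomycin at 37°C, 5% CO2, then seeded at 1×10^4 per well. […] Caspase 3/7 read by caspase-Glo, normalized to each line's untreated control (=1); mean of 6 wells ± standard deviation.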

FGFR1 = FGFR1 (Homo sapiens, UniProt P11362); test: Recombinant kinase 33P-ATP activity assay; type: biochemical
FGFR1, sequence (P11362 22-822): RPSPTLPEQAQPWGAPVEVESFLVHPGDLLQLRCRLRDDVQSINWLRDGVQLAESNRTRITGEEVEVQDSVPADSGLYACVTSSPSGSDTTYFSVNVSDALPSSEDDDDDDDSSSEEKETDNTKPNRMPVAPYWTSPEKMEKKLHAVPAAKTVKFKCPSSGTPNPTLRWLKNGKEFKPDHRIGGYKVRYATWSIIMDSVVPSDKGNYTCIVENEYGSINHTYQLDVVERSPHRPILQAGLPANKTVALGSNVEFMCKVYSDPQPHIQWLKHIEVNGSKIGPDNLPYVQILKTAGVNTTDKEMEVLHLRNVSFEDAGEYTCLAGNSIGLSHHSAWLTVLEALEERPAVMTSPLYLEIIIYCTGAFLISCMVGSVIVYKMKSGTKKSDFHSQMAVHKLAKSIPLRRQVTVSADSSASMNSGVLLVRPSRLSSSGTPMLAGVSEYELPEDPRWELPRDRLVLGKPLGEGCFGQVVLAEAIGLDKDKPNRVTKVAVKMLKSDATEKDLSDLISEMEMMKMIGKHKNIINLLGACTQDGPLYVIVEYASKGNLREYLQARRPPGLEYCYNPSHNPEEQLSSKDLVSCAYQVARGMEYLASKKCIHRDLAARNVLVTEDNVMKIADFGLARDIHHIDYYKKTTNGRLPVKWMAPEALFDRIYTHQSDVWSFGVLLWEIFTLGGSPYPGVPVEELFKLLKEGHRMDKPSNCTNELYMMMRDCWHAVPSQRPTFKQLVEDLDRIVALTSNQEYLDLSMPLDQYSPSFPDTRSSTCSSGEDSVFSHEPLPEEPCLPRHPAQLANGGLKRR

FGFR2 = FGFR2 (Homo sapiens, UniProt P21802); test: Recombinant kinase 33P-ATP activity assay; type: biochemical
HEK293 cells [4] = test: Caspase 3/7 activity assay; type: cell-based, human; conditions: 24 hours treatment, 0.2, 1 and 5μM
Procedure, shortened: as §1

c-Src = c-Src (Homo sapiens, UniProt P12931); test: Recombinant kinase 33P-ATP activity assay; type: biochemical
c-Src, sequence (P12931 whole entry): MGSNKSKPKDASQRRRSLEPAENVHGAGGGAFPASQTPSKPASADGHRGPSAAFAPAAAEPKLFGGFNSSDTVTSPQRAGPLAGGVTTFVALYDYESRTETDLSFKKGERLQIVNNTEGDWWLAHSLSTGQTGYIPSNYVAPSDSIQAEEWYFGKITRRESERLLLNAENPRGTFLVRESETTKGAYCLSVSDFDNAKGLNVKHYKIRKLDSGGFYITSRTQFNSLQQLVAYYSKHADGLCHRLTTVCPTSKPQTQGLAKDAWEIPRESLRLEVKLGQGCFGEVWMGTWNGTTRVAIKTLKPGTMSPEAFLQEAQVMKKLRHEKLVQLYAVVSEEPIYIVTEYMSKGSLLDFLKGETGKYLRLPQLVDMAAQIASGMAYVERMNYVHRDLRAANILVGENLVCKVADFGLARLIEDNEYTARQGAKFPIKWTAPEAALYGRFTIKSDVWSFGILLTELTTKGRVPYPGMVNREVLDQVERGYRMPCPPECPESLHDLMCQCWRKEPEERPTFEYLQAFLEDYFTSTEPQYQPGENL

C6 cells [5] = test: Cell growth inhibition; type: cell-based, rat; conditions: through apoptosis
CDK2/cyclin A = CDK2/cyclin A (Homo sapiens, UniProt P24941); test: Recombinant kinase 33P-ATP activity assay; type: biochemical
HCT116 cells [6] = test: Caspase 3/7 activity assay; type: cell-based, human; conditions: 24 hours treatment, up to 5μM
Procedure, shortened: as §1

HEK293 cells [7] = test: FACS analysis of cell cycle distribution; type: cell-based, human; conditions: 48 hours
Procedure, shortened: (§2)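 Cells treated with test compound at several concentrations for 48 h. 1×10^6 cells trypsinized, washed in PBS and resuspended in 1% BSA/PBS. Fixed in 3 volumes of −20 °C ethanol for ≥1 h, washed twice, then stained ≥3 h at 4 °C at ~1×10^6 cells/ml in PI (50μg/ml), RNase A (0.5μg/ml) and 3.8mM sodium citrate. Flow cytometry, excitation 535nm, emission 617nm, ≥10,000 cells/sample.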

C6 cells [8] = test: Western blot of signaling proteins; type: cell-based, rat; conditions: 48 hours
Procedure, shortened: (§3)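 Cells exposed to indicated concentrations of test compound for 48 h. Harvested by trypsin/EDTA, lysed 15 min on ice in M-PER with protease inhibitors (10^7 cells/ml), cleared at 17000rpm for 30 min. Protein measured by Bradford; 30μg resolved by SDS-PAGE onto PVDF. Blocked in 5% milk/TBST; primary antibodies overnight at 4°C, HRP secondaries 1 h at room temperature; ECL detection with β-tubulin loading control.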

EGFr = EGFr (Homo sapiens, UniProt P00533); test: Recombinant kinase 33P-ATP activity assay; type: biochemical
EGFr, sequence (P00533 25-1210): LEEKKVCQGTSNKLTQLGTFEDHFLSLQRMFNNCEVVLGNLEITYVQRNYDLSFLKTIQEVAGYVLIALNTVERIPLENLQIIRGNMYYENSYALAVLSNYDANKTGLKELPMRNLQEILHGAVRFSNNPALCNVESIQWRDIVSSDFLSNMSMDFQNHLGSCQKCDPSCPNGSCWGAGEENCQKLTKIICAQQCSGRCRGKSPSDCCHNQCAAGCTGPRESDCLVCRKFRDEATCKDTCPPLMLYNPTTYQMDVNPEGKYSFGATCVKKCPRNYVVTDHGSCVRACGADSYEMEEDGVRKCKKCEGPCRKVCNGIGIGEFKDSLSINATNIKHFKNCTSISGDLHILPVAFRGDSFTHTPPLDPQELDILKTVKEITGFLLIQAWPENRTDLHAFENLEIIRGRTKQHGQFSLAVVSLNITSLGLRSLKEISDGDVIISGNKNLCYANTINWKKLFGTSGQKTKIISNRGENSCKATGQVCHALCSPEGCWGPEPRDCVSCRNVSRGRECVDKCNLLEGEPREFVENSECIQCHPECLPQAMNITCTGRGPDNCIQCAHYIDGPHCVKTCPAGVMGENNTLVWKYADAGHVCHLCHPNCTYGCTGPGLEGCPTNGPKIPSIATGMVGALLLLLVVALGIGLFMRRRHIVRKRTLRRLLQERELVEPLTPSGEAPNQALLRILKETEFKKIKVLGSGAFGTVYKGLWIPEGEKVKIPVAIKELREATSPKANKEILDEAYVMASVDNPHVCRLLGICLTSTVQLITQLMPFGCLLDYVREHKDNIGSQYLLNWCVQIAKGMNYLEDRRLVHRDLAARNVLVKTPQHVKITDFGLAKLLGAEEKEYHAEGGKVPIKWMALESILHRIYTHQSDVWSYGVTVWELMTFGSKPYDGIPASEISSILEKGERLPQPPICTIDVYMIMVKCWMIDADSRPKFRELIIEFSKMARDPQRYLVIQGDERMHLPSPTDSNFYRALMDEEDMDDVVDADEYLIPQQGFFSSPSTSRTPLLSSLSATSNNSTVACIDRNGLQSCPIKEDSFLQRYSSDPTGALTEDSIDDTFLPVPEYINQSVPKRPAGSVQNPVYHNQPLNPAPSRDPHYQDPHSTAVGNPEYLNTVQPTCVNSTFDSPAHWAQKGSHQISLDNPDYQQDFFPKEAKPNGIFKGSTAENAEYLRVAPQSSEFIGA

FLT1/VEGFR1 = FLT1/VEGFR1 (Homo sapiens, UniProt P17948); test: Recombinant kinase 33P-ATP activity assay; type: biochemical
HCT116 cells [9] = test: Western blot of signaling proteins; type: cell-based, human; conditions: 48 hours, different concentrations
PDGFRa = PDGFRa (Homo sapiens, UniProt P16234); test: Recombinant kinase 33P-ATP activity assay; type: biochemical
Difi cells = test: Caspase 3/7 activity assay; type: cell-based, human; conditions: 24 hours treatment, compared with Cetuximab
Procedure, shortened: as §1

HEK293 cells [10] = test: Western blot of signaling proteins; type: cell-based, human; conditions: 48 hours
Procedure, shortened: as §3

ERBB2/HER2 = ERBB2/HER2 (Homo sapiens, UniProt P04626); test: Recombinant kinase 33P-ATP activity assay; type: biochemical
ERBB2/HER2, sequence (P04626 23-1255): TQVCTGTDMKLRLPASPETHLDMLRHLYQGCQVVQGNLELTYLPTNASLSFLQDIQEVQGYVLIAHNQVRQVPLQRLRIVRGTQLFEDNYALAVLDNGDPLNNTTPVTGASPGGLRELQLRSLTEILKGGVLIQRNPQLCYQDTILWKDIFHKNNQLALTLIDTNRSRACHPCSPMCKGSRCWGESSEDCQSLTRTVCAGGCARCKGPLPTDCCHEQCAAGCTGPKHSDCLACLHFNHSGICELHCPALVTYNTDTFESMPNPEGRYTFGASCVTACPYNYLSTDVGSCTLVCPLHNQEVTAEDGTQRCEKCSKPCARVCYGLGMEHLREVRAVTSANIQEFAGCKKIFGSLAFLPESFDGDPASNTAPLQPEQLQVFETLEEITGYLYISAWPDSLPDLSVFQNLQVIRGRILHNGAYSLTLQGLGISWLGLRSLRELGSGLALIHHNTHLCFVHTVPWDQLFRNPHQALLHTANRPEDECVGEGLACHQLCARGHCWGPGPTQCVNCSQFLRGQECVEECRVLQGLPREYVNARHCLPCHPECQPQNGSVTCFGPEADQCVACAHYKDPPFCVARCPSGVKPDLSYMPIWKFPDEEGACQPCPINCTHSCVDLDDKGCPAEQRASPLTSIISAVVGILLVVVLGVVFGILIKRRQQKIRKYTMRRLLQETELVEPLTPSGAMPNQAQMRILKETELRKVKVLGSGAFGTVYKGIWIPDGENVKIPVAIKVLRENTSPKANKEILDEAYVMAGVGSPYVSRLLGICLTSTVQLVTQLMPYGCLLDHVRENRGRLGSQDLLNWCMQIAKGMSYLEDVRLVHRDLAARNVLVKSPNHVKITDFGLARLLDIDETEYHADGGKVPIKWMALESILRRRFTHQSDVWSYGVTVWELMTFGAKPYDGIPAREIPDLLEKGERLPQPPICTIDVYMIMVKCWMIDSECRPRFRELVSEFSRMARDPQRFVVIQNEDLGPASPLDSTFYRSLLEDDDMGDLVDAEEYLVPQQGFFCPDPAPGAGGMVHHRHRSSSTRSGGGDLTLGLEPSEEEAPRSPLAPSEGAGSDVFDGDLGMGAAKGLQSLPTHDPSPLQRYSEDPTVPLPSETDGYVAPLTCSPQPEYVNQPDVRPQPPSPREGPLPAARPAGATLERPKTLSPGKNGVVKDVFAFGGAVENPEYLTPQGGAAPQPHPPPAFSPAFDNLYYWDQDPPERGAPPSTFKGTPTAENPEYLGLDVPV

C6 cells [11] = test: Caspase 3/7 activity assay; type: cell-based, rat; conditions: 24 hours treatment, any of the tested concentrations
colon and glioma cells = test: FACS analysis of cell cycle distribution; type: cell-based; conditions: all the cell lines, low concentrations, 48 hours
Procedure, shortened: as §2

[12] = tested on: GPCR pathway genes in C6, HCT116, DLD1 and Difi cells; test: GPCR signaling pathway profiling by real-time PCR; type: cell-based; conditions: 5μM, 48 hours, all 4 cell lines
Procedure, shortened: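 Total RNA taken from C6, DLD1, HCT116 and Difi cells treated with or without 5μM test compound for 48 h, then reverse transcribed. DLD1 cDNA screened on an 82-gene human GPCR-pathway qPCR array, with control and treated expression compared by subtraction. Hits confirmed in C6 and the three colon lines by SYBR Green real-time PCR with primers in different coding regions.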

PDGFrb = PDGFrb (Homo sapiens, UniProt P09619); test: Recombinant kinase 33P-ATP activity assay; type: biochemical
PDGFrb, sequence (P09619 33-1106): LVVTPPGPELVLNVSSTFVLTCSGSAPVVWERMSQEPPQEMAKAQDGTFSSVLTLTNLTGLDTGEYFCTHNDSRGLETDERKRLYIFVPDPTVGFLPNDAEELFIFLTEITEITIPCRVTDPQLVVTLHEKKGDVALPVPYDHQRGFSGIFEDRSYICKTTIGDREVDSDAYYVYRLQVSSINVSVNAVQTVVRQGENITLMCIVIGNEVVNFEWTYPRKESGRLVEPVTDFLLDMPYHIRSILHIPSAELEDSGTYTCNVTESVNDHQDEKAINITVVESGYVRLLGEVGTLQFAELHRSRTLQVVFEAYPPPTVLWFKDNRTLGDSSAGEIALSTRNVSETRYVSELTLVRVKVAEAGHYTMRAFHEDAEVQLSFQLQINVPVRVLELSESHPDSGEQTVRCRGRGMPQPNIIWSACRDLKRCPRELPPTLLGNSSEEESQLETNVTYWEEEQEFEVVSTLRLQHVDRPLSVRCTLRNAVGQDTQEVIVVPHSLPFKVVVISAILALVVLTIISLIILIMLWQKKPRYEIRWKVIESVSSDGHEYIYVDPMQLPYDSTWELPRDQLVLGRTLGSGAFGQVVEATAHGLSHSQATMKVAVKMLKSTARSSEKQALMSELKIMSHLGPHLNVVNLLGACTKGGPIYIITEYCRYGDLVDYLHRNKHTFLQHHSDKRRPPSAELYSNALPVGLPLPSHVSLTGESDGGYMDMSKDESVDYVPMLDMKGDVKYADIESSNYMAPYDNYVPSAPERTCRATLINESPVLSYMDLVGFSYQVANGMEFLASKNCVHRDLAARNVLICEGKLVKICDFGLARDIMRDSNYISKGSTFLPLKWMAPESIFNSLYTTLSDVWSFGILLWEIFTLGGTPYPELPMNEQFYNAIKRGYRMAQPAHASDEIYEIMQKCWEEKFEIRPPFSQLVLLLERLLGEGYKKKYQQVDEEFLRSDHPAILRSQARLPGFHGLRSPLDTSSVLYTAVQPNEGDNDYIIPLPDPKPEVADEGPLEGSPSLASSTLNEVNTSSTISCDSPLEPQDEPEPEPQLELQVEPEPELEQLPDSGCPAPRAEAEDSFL

[13] = read-out: % Enzyme Activity (Relative to DMSO Controls – 100%) Data 1
[14] = read-out: % Enzyme Activity (Relative to DMSO Controls – 100%) Data 2

## CCn1c2ccccc2c2cc(N/N=C3/C(=O)NN=C3C)ccc21 [VUGX01, (4E)-4-[2-(9-ethyl-9H-carbazol-3-yl)hydrazin-1-ylidene]-3-methyl-4,5-dihydro-1H-pyrazol-5-one]
DLD1 cells [1]
  cell growth: can inhibit the growth
DLD1 cells [2]
  p-c-raf (Ser259) and map2k level: increased at low concentrations and decreased at high concentrations
KDR/VEGFR2; [13]
  remaining activity at 1 µM: 98.3%
KDR/VEGFR2; [14]
  remaining activity at 1 µM: 98%
DLD1 cells [3]
  caspase 3/7 activation: greatly activate
FGFR1; [13]
  remaining activity at 1 µM: 107%
FGFR1; [14]
  remaining activity at 1 µM: 104%
FGFR2; [13]
  remaining activity at 1 µM: 96.1%
FGFR2; [14]
  remaining activity at 1 µM: 94.9%
HEK293 cells [4]
  caspase 3/7 activation: only slight activation
c-Src; [13]
  remaining activity at 1 µM: 99.2%
c-Src; [14]
  remaining activity at 1 µM: 99%
C6 cells [5]
  cell growth: can inhibit the growth
CDK2/cyclin A; 1μM
  inhibition on CDK2: 6%
CDK2/cyclin A; [13]
  remaining activity at 1 µM: 94.4%
CDK2/cyclin A; [14]
  remaining activity at 1 µM: 94.2%
CDK2/cyclin A; read-out: inhibition on CDK2, 1μM
  inhibition at 1 µM: 5 to 6%
HCT116 cells [6]
  caspase 3/7 activation: minimal effect
HEK293 cells [7]; 5μM
  cell cycle distribution: shifts the cell population from G1 to G2 phase
HEK293 cells [7]
  cell death (cells in sub G0 phase): noticeable amount of cell death
C6 cells [8]
  phosphorylation of AKT at serine 473: minor increase
EGFr; 1μM
  effects on EGFr kinase activity: minimal effects
EGFr; [13]
  remaining activity at 1 µM: 99.1%
EGFr; [14]
  remaining activity at 1 µM: 97.8%
FLT1/VEGFR1; [13]
  remaining activity at 1 µM: 100%
FLT1/VEGFR1; [14]
  remaining activity at 1 µM: 99.8%
HCT116 cells [9]
  p-c-raf (Ser259) and map2k level: increased at low concentrations and decreased at high concentrations
PDGFRa; [13]
  remaining activity at 1 µM: 96.3%
PDGFRa; [14]
  remaining activity at 1 µM: 96.2%
Difi cells
  caspase activation: less potent but is effective
HEK293 cells [10]
  effect on tested proteins (p-c-raf, map2k, AKT, p-AKT): no effect
ERBB2/HER2; [13]
  remaining activity at 1 µM: 99.3%
ERBB2/HER2; [14]
  remaining activity at 1 µM: 98.2%
C6 cells [11]
  caspase activation: effectively activate
Colon and glioma cells
  effects on G1 or G2/M phases: minimal effects
[12]
  expression of AGT, AGTR1, AGTR2, GCGR, MMP9, PIK3CG, PTGS2, SCTR, TSHR: elevated
PDGFrb; [13]
  remaining activity at 1 µM: 100%
PDGFrb; [14]
  remaining activity at 1 µM: 99.9%

Reference: publication PMC10563180 (Current cancer drug targets, 2020)
